A word on the Ki: it is a measure of affinity in units of concentration, obtained from inhibition or displacement. A low value points to tighter binding. For orientation: IC50 means the point on the concentration scale where inhibition reaches its midpoint.

Molecules are shown by their SMILES.

We go through 38 compounds from ChEMBL document CHEMBL1128511, “4-Aza-3-oxo-5 alpha-androst-1-ene-17 beta-N-aryl-carboxamides as dual inhibitors of human type 1 and type 2 steroid 5 alpha-reductases. Dramatic effect of N-aryl substituents on type 1 and type 2 5 alpha-reductase inhibitory potency” (J Med Chem, 1995).

Series [1] can be described thus: Kinetic Parameter Ki for Inhibition of Type 1 5-alpha-reductase.
Series [2] can be described thus: Kinetic Parameter Ki for Inhibition of Type-2 5-alpha-reductase.
Series [3] can be described thus: Kinetic Parameter k3/k1 for Inhibition of Type 1 5-alpha-reductase. The essentials: (§1)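 Baculovirus-expressed recombinant human type 1 or type 2 5α-reductase; conversion of testosterone to DHT followed over time with and without inhibitor under standard conditions. Second-order rate constants obtained by fitting progress data to the integrated first-order rate equation for time-dependent inhibition.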

Series [4] in a line: Kinetic Parameter k3/k1 for Inhibition of Type-2 5-alpha-reductase. A digest of the protocol: as §1
Series [5] concerns the target T1, 3-oxo-5-alpha-steroid 4-dehydrogenase 2 (Homo sapiens, UniProt P31213).
T1 sequence (P31213 whole entry): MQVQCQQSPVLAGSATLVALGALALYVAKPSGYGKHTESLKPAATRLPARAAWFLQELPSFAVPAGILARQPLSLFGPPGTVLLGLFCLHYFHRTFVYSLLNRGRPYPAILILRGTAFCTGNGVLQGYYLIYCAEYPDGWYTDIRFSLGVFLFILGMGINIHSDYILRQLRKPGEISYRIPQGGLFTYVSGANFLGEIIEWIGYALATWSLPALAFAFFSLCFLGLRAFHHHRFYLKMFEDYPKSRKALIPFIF
Kind of series: Inhibition of recombinant human Steroid 5-alpha-reductase type 2. A digest of the protocol: (§2)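 Baculovirus-expressed recombinant human type 1 or type 2 5α-reductase; cofactor and inhibitor preincubated with the enzyme before testosterone is added. Fixed-time assay following conversion of testosterone to DHT with and without inhibitor. The IC50 is the nM concentration giving 50% inhibition of DHT formation.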

The target in series [6] is T2, 3-oxo-5-alpha-steroid 4-dehydrogenase 1 (Homo sapiens, UniProt P18405).
T2 sequence (P18405 whole entry): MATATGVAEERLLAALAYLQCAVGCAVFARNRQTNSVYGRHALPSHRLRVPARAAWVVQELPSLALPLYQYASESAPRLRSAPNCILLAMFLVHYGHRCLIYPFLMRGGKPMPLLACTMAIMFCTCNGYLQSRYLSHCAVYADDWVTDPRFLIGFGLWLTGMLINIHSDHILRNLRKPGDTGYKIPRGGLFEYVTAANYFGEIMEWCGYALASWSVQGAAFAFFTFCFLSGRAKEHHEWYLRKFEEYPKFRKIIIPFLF
The series can be described thus: Inhibition of recombinant human Steroid 5-alpha-reductase type I. A digest of the protocol: as §2

Take `C[C@]12C=CC(=O)NC1CCC1C2CC[C@]2(C)C(C(=O)Nc3cc(C(F)(F)F)ccc3C(F)(F)F)CCC12` (stereo not given in full): the Ki in series [1] was 0.0024 µM; in series [2], 0.0005 µM. For the same compound, the k3/ki worked out at 270000 M⁻¹ s⁻¹ in series [3] and 7000000 M⁻¹ s⁻¹ in series [4]. Further, the IC50 in series [5] was less than 0.0001 µM; in series [6], 0.0058 µM.
Turning to `COc1ccc(NC(=O)C2CCC3C4CCC5NC(=O)C=C[C@]5(C)C4CC[C@]23C)cc1` (stereo not given in full), the figures for the IC50 in series [5] and in series [6] were less than 0.001 µM and 0.026 µM, respectively.
`C[C@]12C=CC(=O)NC1CCC1C2CC[C@]2(C)C(C(=O)Nc3ccc(F)cc3)CCC12` (stereo not given in full): the IC50 was found to be 0.0002 µM in series [5] and 0.0225 µM in series [6].
As for `C[C@]12C=CC(=O)NC1CCC1C2CC[C@]2(C)C(C(=O)Nc3cccc(F)c3)CCC12` (stereo not given in full), the IC50 in series [5] was determined as 0.0002 µM; in series [6] it was 0.023 µM.
For `C[C@]12C=CC(=O)NC1CCC1C2CC[C@]2(C)C(C(=O)Nc3ccc(-c4ccccc4)cc3)CCC12` (stereo not given in full) the same measures were 0.0022 µM and 0.0349 µM.
For `C[C@]12C=CC(=O)NC1CCC1C2CC[C@]2(C)C(C(=O)N(c3ccccc3)c3ccccc3)CCC12` (stereo not given in full) the same measures were 0.0252 µM and greater than 1 µM.
Taken in the same sequence, the figures for `C[C@]12C=CC(=O)NC1CCC1C2CC[C@]2(C)C(C(=O)Nc3ccc(Cl)cc3)CCC12` (stereo not given in full) were 0.0002 µM and 0.0068 µM.
Take `C[C@]12C=CC(=O)NC1CCC1C2CC[C@]2(C)C(C(=O)Nc3cccc(Br)c3)CCC12` (stereo not given in full): the IC50 was 0.0002 µM in series [5] and 0.0205 µM in series [6].
Taken in the same sequence, the figures for `C[C@]12C=CC(=O)NC1CCC1C2CC[C@]2(C)C(C(=O)Nc3cccc(Cl)c3)CCC12` (stereo not given in full) were 0.0001 µM and 0.0182 µM.
Taken in the same sequence, the figures for `C[C@]12C=CC(=O)NC1CCC1C2CC[C@]2(C)C(C(=O)Nc3ccccc3Cl)CCC12` (stereo not given in full) were less than 0.0001 µM and 0.0145 µM.
Taken in the same sequence, the figures for `COc1cccc(NC(=O)C2CCC3C4CCC5NC(=O)C=C[C@]5(C)C4CC[C@]23C)c1` (stereo not given in full) were less than 0.001 µM and 0.019 µM.
With `C[C@]12C=CC(=O)NC1CCC1C2CC[C@]2(C)C(C(=O)Nc3cccc(C(=O)c4ccccc4)c3)CCC12` (stereo not given in full), the results for the IC50 in series [5] and in series [6] were less than 0.001 µM and 0.012 µM, respectively.
For `C[C@]12C=CC(=O)NC1CCC1C2CC[C@]2(C)C(C(=O)N3CCCc4ccccc43)CCC12` (stereo not given in full) the same measures were 0.0014 µM and 0.154 µM.
As for `C[C@]12C=CC(=O)NC1CCC1C2CC[C@]2(C)C(C(=O)Nc3ccccc3C(=O)c3ccccc3)CCC12` (stereo not given in full), the IC50 in series [5] is less than 0.001 µM; in series [6], 0.0287 µM.
In the case of `C[C@]12C=CC(=O)NC1CCC1C2CC[C@]2(C)C(C(=O)Nc3cccc4ccccc34)CCC12` (stereo not given in full), the Ki was found to be 0.07 µM in series [1] and 0.0005 µM in series [2]. The same compound gave a k3/k1 in series [4] of 2100000 M⁻¹ s⁻¹. Further, the results for the IC50 in series [5] and in series [6] were 0.0002 µM and 0.0081 µM, respectively.
With `C[C@]12C=CC(=O)NC1CCC1C2CC[C@]2(C)C(C(=O)Nc3cccc(C(F)(F)F)c3)CCC12` (stereo not given in full), the IC50 in series [5] is 0.0001 µM; in series [6] it was 0.0125 µM.
Taken in the same sequence, the figures for `C[C@]12C=CC(=O)NC1CCC1C2CC[C@]2(C)C(C(=O)Nc3ccc4ccccc4c3)CCC12` (stereo not given in full) were 0.0002 µM and 0.0172 µM.
Taken in the same sequence, the figures for `Cc1ccccc1NC(=O)C1CCC2C3CCC4NC(=O)C=C[C@]4(C)C3CC[C@]12C` (stereo not given in full) were less than 0.0001 µM and 0.0303 µM.
`C[C@]12C=CC(=O)NC1CCC1C2CC[C@]2(C)C(C(=O)Nc3ccccc3F)CCC12` (stereo not given in full): the IC50 in series [5] is less than 0.0001 µM; in series [6], 0.0079 µM.
Taken in the same sequence, the figures for `C[C@]12C=CC(=O)NC1CCC1C2CC[C@]2(C)C(C(=O)Nc3cccc(N)c3)CCC12` (stereo not given in full) were less than 0.001 µM and 0.094 µM.
Taken in the same sequence, the figures for `COc1ccccc1NC(=O)C1CCC2C3CCC4NC(=O)C=C[C@]4(C)C3CC[C@]12C` (stereo not given in full) were less than 0.001 µM and 0.011 µM.
Taken in the same sequence, the figures for `C[C@]12C=CC(=O)NC1CCC1C2CC[C@]2(C)C(C(=O)N3CCCCc4ccccc43)CCC12` (stereo not given in full) were 0.0102 µM and 0.595 µM.
For the compound `C[C@]12C=CC(=O)NC1CCC1C2CC[C@]2(C)C(C(=O)Nc3cccc(O)c3)CCC12` (stereo not given in full), the IC50 is less than 0.001 µM in series [5] and 0.052 µM in series [6].
In the case of `Cc1cccc(C)c1NC(=O)C1CCC2C3CCC4NC(=O)C=C[C@]4(C)C3CC[C@]12C` (stereo not given in full), the IC50 in series [5] was less than 0.001 µM; in series [6], 0.014 µM.
For `C[C@]12C=CC(=O)NC1CCC1C2CC[C@]2(C)C(C(=O)Nc3ccccc3-c3ccccc3)CCC12` (stereo not given in full) the same measures were less than 0.0001 µM and 0.0383 µM.
For `Cc1ccc(NC(=O)C2CCC3C4CCC5NC(=O)C=C[C@]5(C)C4CC[C@]23C)cc1` (stereo not given in full), the IC50 was 0.0001 µM in series [5] and 0.0172 µM in series [6].
Taken in the same sequence, the figures for `C[C@]12C=CC(=O)NC1CCC1C2CC[C@]2(C)C(C(=O)Nc3ccc(O)cc3)CCC12` (stereo not given in full) were less than 0.001 µM and 0.074 µM.
For `C[C@]12C=CC(=O)NC1CCC1C2CC[C@]2(C)C(C(=O)Nc3ccc(C(=O)c4ccccc4)cc3)CCC12` (stereo not given in full) the same measures were 0.0016 µM and 0.019 µM.
For `C[C@]12C=CC(=O)NC1CCC1C2CC[C@]2(C)C(C(=O)Nc3ccc(N)cc3)CCC12` (stereo not given in full) the same measures were less than 0.001 µM and 0.12 µM.
On to `C[C@]12C=CC(=O)NC1CCC1C2CC[C@]2(C)C(C(=O)Nc3ccccc3C(F)(F)F)CCC12` (stereo not given in full), for which the Ki in series [1] is 0.012 µM; in series [2], 0.0013 µM. Moreover, the figures for the k3/ki in series [3] and in series [4] were 35000 M⁻¹ s⁻¹ and 9700000 M⁻¹ s⁻¹, respectively. For the same compound, the IC50 in series [5] was less than 0.0001 µM; in series [6], 0.0056 µM.
In the case of `Cc1cccc(NC(=O)C2CCC3C4CCC5NC(=O)C=C[C@]5(C)C4CC[C@]23C)c1` (stereo not given in full), the IC50 turned out to be 0.0003 µM in series [5] and 0.0246 µM in series [6].
Taken in the same sequence, the figures for `CCN(C(=O)C1CCC2C3CCC4NC(=O)C=C[C@]4(C)C3CC[C@]12C)c1ccccc1` (stereo not given in full) were 0.0079 µM and 0.614 µM.
Taken in the same sequence, the figures for `C[C@]12C=CC(=O)NC1CCC1C2CC[C@]2(C)C(C(=O)Nc3ccc(C(F)(F)F)cc3)CCC12` (stereo not given in full) were 0.0004 µM and 0.0209 µM.
With `C[C@]12C=CC(=O)NC1CCC1C2CC[C@]2(C)C(C(=O)Nc3ccccc3)CCC12` (stereo not given in full), the Ki in series [1] was 0.23 µM; in series [2], 0.0017 µM. The k3/ki in series [3] came to 3900 M⁻¹ s⁻¹; in series [4], 1700000 M⁻¹ s⁻¹. The IC50 in series [5] worked out at 0.0002 µM; in series [6], 0.02 µM.
In the case of `C[C@]12C=CC(=O)NC1CCC1C2CC[C@]2(C)C(C(=O)Nc3ccccc3O)CCC12` (stereo not given in full), the IC50 in series [5] is less than 0.001 µM; in series [6], 0.0129 µM.
Take `C[C@]12C=CC(=O)NC1CCC1C2CC[C@]2(C)C(C(=O)Nc3cccc(-c4ccccc4)c3)CCC12` (stereo not given in full): the Ki in series [1] amounted to 0.024 µM; in series [2], 0.0014 µM. The k3/ki in series [3] came out at 51000 M⁻¹ s⁻¹; in series [4] it was 5000000 M⁻¹ s⁻¹. For the same compound, the values for the IC50 in series [5] and in series [6] were less than 0.0001 µM and 0.014 µM, respectively.
Regarding `CN(C(=O)C1CCC2C3CCC4NC(=O)C=C[C@]4(C)C3CC[C@]12C)c1ccccc1` (stereo not given in full), the values for the IC50 in series [5] and in series [6] were 0.0246 µM and 0.35 µM, respectively.
Taken in the same sequence, the figures for `C[C@]12C=CC(=O)NC1CCC1C2CC[C@]2(C)C(C(=O)Nc3ccccc3N)CCC12` (stereo not given in full) were less than 0.001 µM and 0.13 µM.
